Results taken from ChEMBL document CHEMBL4257484, “Membrane-active antimicrobial poly(amino-modified alkyl) β-cyclodextrins synthesized via click reactions” (Medchemcomm, 2018).
≈ marks a conversion by molar mass, not a printed value.

Columns and labels:
[1] = Lipophilicity, log P of the compound; format: physicochemical; settings: octanol/water
Staphylococcus aureus [2] = assay: Antibacterial activity against methicillin-sensitive Staphylococcus aureus FDA 209P after 20 hrs by liquid microdilution method; format: functional
How it was run: (§1)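 Two-fold serial dilutions of compound in Mueller–Hinton broth, inoculated with 1 × 10^4 cells and cultured at 37 °C for 20 h in microtiter wells.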

Bacillus subtilis = assay: Antibacterial activity against drug-sensitive Bacillus subtilis 168 after 20 hrs by liquid microdilution method; format: functional; settings: subsp. subtilis str. 168, 20 h; how it was run: as §1
Escherichia coli = assay: Antibacterial activity against drug-sensitive Escherichia coli K-12 W3110 after 20 hrs by liquid microdilution method; format: functional; settings: K-12 substr. W3110, 20 h; how it was run: as §1
Salmonella typhimurium = assay: Antibacterial activity against drug-sensitive Salmonella typhimurium LT2 after 20 hrs by liquid microdilution method; format: functional, Salmonella enterica subsp. enterica serovar Typhimurium; settings: Salmonella enterica, LT2, 20 h; how it was run: as §1
Pseudomonas aeruginosa = assay: Antibacterial activity against drug-sensitive Pseudomonas aeruginosa PAO1 after 20 hrs by liquid microdilution method; format: functional; settings: PAO1, 20 h; how it was run: as §1
[3] = Hemolytic activity in rabbit RBC at 50 uM after 20 mins relative to control; format: ADME, cell-based, Oryctolagus cuniculus, Erythrocyte; settings: rabbit red blood cells (erythrocytes), read-out: Activity
How it was run: (§2)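 Rabbit erythrocytes suspended in 150 mM NaCl/10 mM Hepes-NaOH, pH 7.4, at 0.5% hematocrit (final) and incubated with compound at 37 °C. The table footnote gives 20 min; the methods section gives 30 min. Hemolysis was read as absorbance at 540 nm, with 50 µM lysolecithin defining 100% hemolysis.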

[4] = Hemolytic activity in rabbit RBC at 20 uM after 20 mins relative to control; format: ADME, cell-based, Oryctolagus cuniculus, Erythrocyte; settings: rabbit red blood cells (erythrocytes), read-out: Activity; how it was run: as §2
[5] = Hemolytic activity in rabbit RBC at 10 uM after 20 mins relative to control; format: ADME, cell-based, Oryctolagus cuniculus, Erythrocyte; settings: rabbit red blood cells (erythrocytes), read-out: Activity; how it was run: as §2
[6] = Hemolytic activity in rabbit RBC at 5 uM after 20 mins relative to control; format: ADME, cell-based, Oryctolagus cuniculus, Erythrocyte; settings: rabbit red blood cells (erythrocytes), read-out: Activity; how it was run: as §2
[7] = Hemolytic activity in rabbit RBC at 2 uM after 20 mins relative to control; format: ADME, cell-based, Oryctolagus cuniculus, Erythrocyte; settings: rabbit red blood cells (erythrocytes), read-out: Activity; how it was run: as §2
[8] = Hemolytic activity in rabbit RBC at 1 uM after 20 mins relative to control; format: ADME, cell-based, Oryctolagus cuniculus, Erythrocyte; settings: rabbit red blood cells (erythrocytes), read-out: Activity; how it was run: as §2
Staphylococcus aureus [9] = assay: Antibacterial activity against methicillin-resistant Staphylococcus aureus MS29202 after 18 to 20 hrs by agar dilution method; format: functional
How it was run: (§3)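 Agar dilution per CLSI. Overnight broth cultures were diluted 100-fold, and one loopful (about 10^5 to 10^4 CFU) was spotted onto agar plates containing the CD. Growth was scored after 18–20 h at 37 °C. MIC values are in µM.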

Streptococcus agalactiae = assay: Antibacterial activity against drug-resistant Streptococcus agalactiae B1 after 18 to 20 hrs by agar dilution method; format: functional; how it was run: as §3
Enterococcus faecium = assay: Antibacterial activity against drug-resistant Enterococcus faecium MS29120 after 18 to 20 hrs by agar dilution method; format: functional; how it was run: as §3
Enterococcus faecalis [10] = assay: Antibacterial activity against drug-resistant Enterococcus faecalis MS29030 after 18 to 20 hrs by agar dilution method; format: functional; how it was run: as §3
Enterococcus faecalis [11] = assay: Antibacterial activity against vancomycin-resistant Enterococcus faecalis MS29016 after 18 to 20 hrs by agar dilution method; format: functional; how it was run: as §3
Staphylococcus aureus [12] = assay: Induction of membrane disruption in methicillin-sensitive Staphylococcus aureus FDA 209P assessed as increase in K+ efflux after 30 mins; format: functional; settings: 0.5 h, read-out: ED50 (the source's name)
How it was run: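 S. aureus washed twice and suspended at 2 × 10^9 cells per cm3 in 100 mM choline chloride/50 mM Mops-Tris, pH 7.2, then exposed to compound at 37 °C for 30 min. Released K+ was measured in the centrifuged supernatant with a K+-selective electrode. Melittin (10 µM) defined 100% efflux, and ED50 is the concentration giving 50% efflux.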

Staphylococcus aureus [13] = assay: Antibacterial activity against Staphylococcus aureus FDA 209P assessed as decrease in cell viability after 30 mins by colony counting method; format: functional; settings: 0.5 h
How it was run: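 S. aureus washed twice and suspended at 2 × 10^9 cells per cm3 in 100 mM choline chloride/50 mM Mops-Tris, pH 7.2. Exposed to CD at 37 °C for 30 min. An aliquot was diluted in physiological saline, plated on polypeptone/yeast extract/NaCl agar and incubated overnight at 37 °C. Viability was taken from colony counts; LC50 is the concentration giving 50% viability.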

Structure (SMILES) | logP [1] | MIC (Staphylococcus aureus [2]) | MIC (Bacillus subtilis) | MIC (Escherichia coli) | MIC (Salmonella typhimurium) | MIC (Pseudomonas aeruginosa) | hemolysis at 20 min, 50 µM [3] | hemolysis at 20 min, 20 µM [4] | hemolysis at 20 min, 10 µM [5] | hemolysis at 20 min, 5 µM [6] | hemolysis at 20 min, 2 µM [7] | hemolysis at 20 min, 1 µM [8] | MIC (Staphylococcus aureus [9]) | MIC (Streptococcus agalactiae) | MIC (Enterococcus faecium) | MIC (Enterococcus faecalis [10]) | MIC (Enterococcus faecalis [11]) | EC50 (Staphylococcus aureus [12]) | LC50 (Staphylococcus aureus [13])
CCCCNCc1cn(C[C@H]2O[C@@H]3O[C@H]4[C@H](O)[C@@H](O)[C@@H](O[C@H]5[C@H](O)[C@@H](O)[C@@H](O[C@H]6[C@H](O)[C@@H](O)[C@@H](O[C@H]7[C@H](O)[C@@H](O)[C@@H](O[C@H]8[C@H](O)[C@@H](O)[C@@H](O[C@H]9[C@H](O)[C@@H](O)[C@@H](O[C@H]2[C@H](O)[C@H]3O)O[C@@H]9Cn2cc(CNCCCC)nn2)O[C@@H]8Cn2cc(CNCCCC)nn2)O[C@@H]7Cn2cc(CNCCCC)nn2)O[C@@H]6Cn2cc(CNCCCC)nn2)O[C@@H]5Cn2cc(CNCCCC)nn2)O[C@@H]4Cn2cc(CNCCCC)nn2)nn1 | -0.9 | 11 to 22 µM (≈ 23 to 45.9 µg/mL) | 11 µM (≈ 23 µg/mL) | > 44 µM | > 44 µM | > 44 µM | 0% | 0% | 0% | 0% | 0% | 0% | > 44 µM | > 44 µM | > 44 µM | > 44 µM | > 44 µM | > 50 µM | > 50 µM
OC[C@H]1O[C@@H]2O[C@H]3[C@H](O)[C@@H](O)[C@@H](O[C@H]4[C@H](O)[C@@H](O)[C@@H](O[C@H]5[C@H](O)[C@@H](O)[C@@H](O[C@H]6[C@H](O)[C@@H](O)[C@@H](O[C@H]7[C@H](O)[C@@H](O)[C@@H](O[C@H]8[C@H](O)[C@@H](O)[C@@H](O[C@H]1[C@H](O)[C@H]2O)O[C@@H]8CO)O[C@@H]7CO)O[C@@H]6CO)O[C@@H]5CO)O[C@@H]4CO)O[C@@H]3CO [BETADEX] | – | – | – | – | – | – | – | – | – | – | – | – | – | – | – | – | – | > 50 µM | > 50 µM
CCCCCCNCc1cn(C[C@H]2O[C@@H]3O[C@H]4[C@H](O)[C@@H](O)[C@@H](O[C@H]5[C@H](O)[C@@H](O)[C@@H](O[C@H]6[C@H](O)[C@@H](O)[C@@H](O[C@H]7[C@H](O)[C@@H](O)[C@@H](O[C@H]8[C@H](O)[C@@H](O)[C@@H](O[C@H]9[C@H](O)[C@@H](O)[C@@H](O[C@H]2[C@H](O)[C@H]3O)O[C@@H]9Cn2cc(CNCCCCCC)nn2)O[C@@H]8Cn2cc(CNCCCCCC)nn2)O[C@@H]7Cn2cc(CNCCCCCC)nn2)O[C@@H]6Cn2cc(CNCCCCCC)nn2)O[C@@H]5Cn2cc(CNCCCCCC)nn2)O[C@@H]4Cn2cc(CNCCCCCC)nn2)nn1 | -0.06 | 3 to 10 µM (≈ 6.85 to 22.8 µg/mL) | 3 µM (≈ 6.85 µg/mL) | 5 µM (≈ 11.4 µg/mL) | 10 µM (≈ 22.8 µg/mL) | 10 µM (≈ 22.8 µg/mL) | 110% | 64% | 25% | 7% | 4% | 0% | 21 µM (≈ 48 µg/mL) | 10 µM (≈ 22.8 µg/mL) | 10 µM (≈ 22.8 µg/mL) | > 42 µM | 42 µM (≈ 96 µg/mL) | 15 µM | 15 µM
O[C@@H]1[C@@H](O)[C@H]2O[C@H]3[C@H](O)[C@@H](O)[C@@H](O[C@H]4[C@H](O)[C@@H](O)[C@@H](O[C@H]5[C@H](O)[C@@H](O)[C@@H](O[C@H]6[C@H](O)[C@@H](O)[C@@H](O[C@H]7[C@H](O)[C@@H](O)[C@@H](O[C@H]8[C@H](O)[C@@H](O)[C@@H](O[C@@H]1[C@@H](Cn1cc(CNCC9CCCC9)nn1)O2)O[C@@H]8Cn1cc(CNCC2CCCC2)nn1)O[C@@H]7Cn1cc(CNCC2CCCC2)nn1)O[C@@H]6Cn1cc(CNCC2CCCC2)nn1)O[C@@H]5Cn1cc(CNCC2CCCC2)nn1)O[C@@H]4Cn1cc(CNCC2CCCC2)nn1)O[C@@H]3Cn1cc(CNCC2CCCC2)nn1 | -0.58 | 1 to 5 µM (≈ 2.27 to 11.4 µg/mL) | 21 µM (≈ 47.7 µg/mL) | 21 µM (≈ 47.7 µg/mL) | > 42 µM | > 42 µM | 8% | 2% | 1% | 1% | 1% | 2% | 21 µM (≈ 47.7 µg/mL) | 10 µM (≈ 22.7 µg/mL) | 21 µM (≈ 47.7 µg/mL) | > 42 µM | > 42 µM | – | –
NC(CC1CCCCC1)c1cn(C[C@H]2O[C@@H]3O[C@H]4[C@H](O)[C@@H](O)[C@@H](O[C@H]5[C@H](O)[C@@H](O)[C@@H](O[C@H]6[C@H](O)[C@@H](O)[C@@H](O[C@H]7[C@H](O)[C@@H](O)[C@@H](O[C@H]8[C@H](O)[C@@H](O)[C@@H](O[C@H]9[C@H](O)[C@@H](O)[C@@H](O[C@H]2[C@H](O)[C@H]3O)O[C@@H]9Cn2cc(C(N)CC3CCCCC3)nn2)O[C@@H]8Cn2cc(C(N)CC3CCCCC3)nn2)O[C@@H]7Cn2cc(C(N)CC3CCCCC3)nn2)O[C@@H]6Cn2cc(C(N)CC3CCCCC3)nn2)O[C@@H]5Cn2cc(C(N)CC3CCCCC3)nn2)O[C@@H]4Cn2cc(C(N)CC3CCCCC3)nn2)nn1 (stereo partly specified) | -0.35 | 10 µM (≈ 23.7 µg/mL) | 3 µM (≈ 7.11 µg/mL) | 10 µM (≈ 23.7 µg/mL) | 10 µM (≈ 23.7 µg/mL) | 20 µM (≈ 47.4 µg/mL) | 118% | 117% | 107% | 89% | 31% | 13% | 20 µM (≈ 47.4 µg/mL) | 20 µM (≈ 47.4 µg/mL) | 20 µM (≈ 47.4 µg/mL) | 40 µM (≈ 94.8 µg/mL) | 20 µM (≈ 47.4 µg/mL) | – | –
CCC(CC)CNCc1cn(C[C@H]2O[C@@H]3O[C@H]4[C@H](O)[C@@H](O)[C@@H](O[C@H]5[C@H](O)[C@@H](O)[C@@H](O[C@H]6[C@H](O)[C@@H](O)[C@@H](O[C@H]7[C@H](O)[C@@H](O)[C@@H](O[C@H]8[C@H](O)[C@@H](O)[C@@H](O[C@H]9[C@H](O)[C@@H](O)[C@@H](O[C@H]2[C@H](O)[C@H]3O)O[C@@H]9Cn2cc(CNCC(CC)CC)nn2)O[C@@H]8Cn2cc(CNCC(CC)CC)nn2)O[C@@H]7Cn2cc(CNCC(CC)CC)nn2)O[C@@H]6Cn2cc(CNCC(CC)CC)nn2)O[C@@H]5Cn2cc(CNCC(CC)CC)nn2)O[C@@H]4Cn2cc(CNCC(CC)CC)nn2)nn1 | -0.08 | 3 to 5 µM (≈ 6.85 to 11.4 µg/mL) | 3 µM (≈ 6.85 µg/mL) | 10 µM (≈ 22.8 µg/mL) | 42 µM (≈ 96 µg/mL) | 42 µM (≈ 96 µg/mL) | 12% | 8% | 8% | 3% | 1% | 5% | 21 µM (≈ 48 µg/mL) | 3 µM (≈ 6.85 µg/mL) | 10 µM (≈ 22.8 µg/mL) | > 42 µM | 21 µM (≈ 48 µg/mL) | – | –
